{"data": "Measured values collected from several papers", "target": "RAC-beta serine/threonine-protein kinase (AKT2, Homo sapiens, UniProt P31751)", "note": "Each line is one published result; the experiments were not run side by side."}
{"Structure (SMILES)": "C[C@@H]1CN(c2ccc3ncc(-c4ccc5[nH]nc(C6CC6)c5c4)n3n2)C[C@H](C)O1", "observed": "binding", "method": "competition with immobilised ligand", "concentration": "0.5 µM", "remaining binding [%]": 97}
{"Structure (SMILES)": "CCS(=O)(=O)c1cc2cc(C[C@@](O)(CC(C)(C)c3ccc(F)cc3C(N)=O)C(F)(F)F)[nH]c2cn1", "observed": "cell-free assay", "method": "competition with immobilised ligand", "concentration": "1 µM", "remaining binding [%]": 93}
{"Structure (SMILES)": "CNC(=O)[C@@H]1CC[C@@H](n2c(-c3ccc4cnccc4c3)nc3ccc(C(=O)NCc4cccc(C(N)=O)c4)cc32)C1", "observed": "binding", "method": "competition with immobilised ligand", "concentration": "1 µM", "remaining binding [%]": 100}
{"Structure (SMILES)": "Cc1cnn2ncc(-c3ccnc(N(C)C)n3)c2c1", "observed": "binding", "concentration": "1 µM", "remaining binding [%]": 100}
{"Structure (SMILES)": "CC(=O)N1CCC(c2ccc(C(=O)NC(=N)N)cc2C(F)(F)F)CC1", "observed": "cell-free assay", "method": "competition with immobilised ligand", "concentration": "1 µM", "remaining binding [%]": 99}
{"Structure (SMILES)": "c1cncc(-c2cccc(Nc3nccc(NC4CCCCC4)n3)c2)c1", "observed": "binding", "method": "competition with immobilised ligand", "concentration": "10 µM", "remaining binding [%]": 62}
{"Structure (SMILES)": "F[C@@H]1CCN(c2nccc(-c3cnn4ncccc34)n2)C1", "observed": "binding", "concentration": "1 µM", "remaining binding [%]": 86}
{"Structure (SMILES)": "CN(C)CC#Cc1ccc(OCCCc2sc(N3CCc4cccc(C(=O)Nc5nc6ccccc6s5)c4C3)nc2C(=O)O)c(F)c1", "observed": "cell-free assay", "method": "competition with immobilised ligand", "concentration": "1 µM", "remaining binding [%]": 100}
{"Structure (SMILES)": "COc1ccnn2ncc(-c3ccnc(N(C)C)n3)c12", "observed": "binding", "concentration": "1 µM", "remaining binding [%]": 100}
{"Structure (SMILES)": "C[C@@H](c1ccc(-n2cnc3c(N)ncnc32)cc1)N1CCc2nn(C)c(Cc3ccccc3)c2C1=O", "observed": "binding", "method": "competition with immobilised ligand", "concentration": "0.1 µM", "remaining binding [%]": 99}
{"Structure (SMILES)": "N[C@@H]1CCN(c2nccc(-c3cnn4ncccc34)n2)C1", "observed": "binding", "concentration": "1 µM", "remaining binding [%]": 100}
{"Structure (SMILES)": "O=C(c1ccc(Nc2nccc(-c3cc4ccccc4s3)n2)cc1)N1CCC(N2CCCC2)CC1", "observed": "binding", "method": "competition with immobilised ligand", "concentration": "1 µM", "remaining binding [%]": 100}
{"Structure (SMILES)": "Cc1nc(N2CC[C@@H](O)C2)ncc1-c1cc(C(F)(F)F)cc2[nH]ncc12", "observed": "binding", "method": "competition with immobilised ligand", "concentration": "1 µM", "remaining binding [%]": 87}
{"Structure (SMILES)": "C[C@@H]1CCN(c2nccc(-c3cnn4ncccc34)n2)C1", "observed": "binding", "concentration": "1 µM", "remaining binding [%]": 93}
{"Structure (SMILES)": "O=C(O)[C@@H]1[C@@H](Cn2nnc3ccccc3c2=O)CC[C@H]1C(=O)c1ccc(OCCC2CCOCC2)cc1", "observed": "cell-free assay", "method": "competition with immobilised ligand", "concentration": "1 µM", "remaining binding [%]": 100}
{"Structure (SMILES)": "O=C(Nc1c[nH]nc1C(=O)NC1CCNCC1)c1cc(F)cc(F)c1", "observed": "binding", "method": "competition with immobilised ligand", "concentration": "1 µM", "remaining binding [%]": 87}
{"Structure (SMILES)": "c1cnn2ncc(-c3ccnc(N4CCC45COC5)n3)c2c1", "observed": "binding", "concentration": "1 µM", "remaining binding [%]": 96}
{"Structure (SMILES)": "CN(C)c1ncnc(-c2ccc3nc(Nc4cc(CN5CCN(C(=O)CC(F)(F)F)CC5)ccn4)[nH]c3c2)c1Cl", "observed": "cell-free assay", "method": "competition with immobilised ligand", "concentration": "1 µM", "remaining binding [%]": 95}
{"Structure (SMILES)": "O=C(c1ccc(Nc2ncc(Cl)c(-c3cc4ccccc4s3)n2)cc1)N1CCC(N2CCCC2)CC1", "observed": "binding", "method": "competition with immobilised ligand", "concentration": "1 µM", "remaining binding [%]": 88}
{"Structure (SMILES)": "COc1ccc2c(O[C@@H]3C[C@H]4C(=O)N[C@]5(C(=O)O)CC5/C=C\\CCCCC[C@H](NC(=O)OC5CCCC5)C(=O)N4C3)cc(-c3csc(NC(=O)C(C)C)n3)nc2c1C (stereo partly drawn)", "observed": "cell-free assay", "method": "competition with immobilised ligand", "concentration": "1 µM", "remaining binding [%]": 89}
{"Structure (SMILES)": "Cc1cnc(Nc2ccc(C(=O)N3CCC(N4CCCC4)CC3)cc2)nc1-c1cc2ccccc2s1", "observed": "binding", "method": "competition with immobilised ligand", "concentration": "1 µM", "remaining binding [%]": 83}
{"Structure (SMILES)": "CN(C)c1nccc(-c2cnn3ncccc23)n1", "observed": "binding", "concentration": "1 µM", "remaining binding [%]": 100}
{"Structure (SMILES)": "N#Cc1ccccc1CSc1nnc2c(n1)[nH]c1ccccc12", "observed": "binding", "method": "competition with immobilised ligand", "concentration": "10 µM", "remaining binding [%]": 93}
{"Structure (SMILES)": "COc1ncc2cc3ccccc3nc2c1C#N", "observed": "cell-free assay", "method": "competition with immobilised ligand", "concentration": "5 µM", "remaining binding [%]": 95}
